Assay results from different studies.
Compare with care: the assays were run in different laboratories.
Organism: Mycobacterium tuberculosis
Read-out: microbial growth

The MIC of `Cc1ccc(CCNc2cc(C3CCCO3)nc3nncn23)cc1` (stereo not shown) is reported as 47 µM (H37RV).
With `CCc1cc(=O)c2c(OCC(O)CN(CC)CC)c3ccoc3c(OC)c2o1` (stereo not shown) the MIC was 128 µg/mL (resazurin; H37RV; 21 days).
For `COc1ccc(-c2oc3ccc(O)c(CN4CCCCC4)c3c2C(=O)NCc2cn(Cc3ccccc3)nn2)cc1`, the MIC was 2 µM (CDC1551).
`[H]/N=C(/N)N[C@H]1[C@H](O)[C@@H](O)[C@H](O[C@@H]2O[C@@H](C)[C@](O)(C=O)[C@H]2O[C@@H]2O[C@@H](CO)[C@H](O)[C@@H](O)[C@@H]2NC)[C@@H](N/C(N)=N\[H])[C@@H]1O` gave an MIC of 0.43 µM (resazurin; H37RV).
The MIC of `COc1c(N2C[C@@H]3CCCN[C@@H]3C2)c(F)cc2c(=O)c(C(=O)O)cn(C3CC3)c12` is reported as 0.13 µM (H37RV).
`NNC(=O)c1ccncc1` gave an MIC of 0.125 µg/mL (H37RV).
The MIC of `CCc1ccc(CCNc2cc(-c3ccccn3)nc3cc(Br)nn23)cc1` is reported as 21 µM (H37RV).
`NC(=S)NN=Cc1ccc(OC(=O)CN2C(=O)CSC2=O)c(Br)c1` has an MIC of 9.27 µM (resazurin; H37RV).
For `NNC(=O)c1ccncc1`, the MIC was 0.0625 µg/mL (resazurin; H37RV; 21 days).
The MIC of `CO[C@H]1/C=C/O[C@@]2(C)Oc3c(C)c(O)c4c(O)c(c(/C=N/N5CCN(C6CCCC6)CC5)c(O)c4c3C2=O)NC(=O)/C(C)=C\C=C\[C@H](C)[C@H](O)[C@@H](C)[C@@H](O)[C@@H](C)[C@H](OC(C)=O)[C@@H]1C` is reported as 0.2 µg/mL (resazurin; H37RV; 7 days).
For `CCc1ccc(CCNc2cc(-c3ccccn3)nc3nncn23)cc1`, the MIC was 0.12 µM (H37RV).
For `CCCc1nc2[nH]c(=O)n(O)c(=O)c2s1`, the MIC was 47.4 µM.
`NC(=S)NN=Cc1ccc(OC(=O)CN2C(=O)CSC2=O)c(Cl)c1` gave an MIC of 5.17 µM (resazurin; H37RV).
`CO[C@H]1/C=C/O[C@@]2(C)Oc3c(C)c(O)c4c(O)c(c(/C=N/N5CCN(C)CC5)c(O)c4c3C2=O)NC(=O)/C(C)=C\C=C\[C@H](C)[C@H](O)[C@@H](C)[C@@H](O)[C@@H](C)[C@H](OC(C)=O)[C@@H]1C` gave an MIC of 0.03 µg/mL (resazurin; H37RV; 5 days).
The MIC of `Nc1nc2[nH]c(=O)n(O)c(=O)c2s1` is reported as greater than 100 µM.
`CO[C@H]1/C=C/O[C@@]2(C)Oc3c(C)c(O)c4c(O)c(c(/C=N/N5CCN(C)CC5)c(O)c4c3C2=O)NC(=O)/C(C)=C\C=C\[C@H](C)[C@H](O)[C@@H](C)[C@@H](O)[C@@H](C)[C@H](OC(C)=O)[C@@H]1C` has an MIC of 0.5 µg/mL (resazurin; H37RV; 21 days).
For `COC(=O)C=C1SC(=NN=Cc2ccc(OC(=O)CN3C(=O)CSC3=O)cc2)NC1=O`, the MIC was 34.6 µM (resazurin; H37RV).
`CO[C@H]1/C=C/O[C@@]2(C)Oc3c(C)c(O)c4c(O)c(c(/C=N/N5CCN(C)CC5)c(O)c4c3C2=O)NC(=O)/C(C)=C\C=C\[C@H](C)[C@H](O)[C@@H](C)[C@@H](O)[C@@H](C)[C@H](OC(C)=O)[C@@H]1C` gave an MIC of 0.1 µg/mL (resazurin; H37RV; 7 days).
The MIC of `FC(F)(F)c1ccc(CCNc2cc(-c3ccccn3)nc3nncn23)cc1` is reported as 0.53 µM (H37RV).
`CCc1cc(=O)c2c(OCC(O)CNC(C)(C)C)c3ccoc3c(OC)c2o1` (stereo not shown) has an MIC of 128 µg/mL (resazurin; H37RV; 21 days).
`O=C(Cc1ccccc1)Nc1cc(-c2ccccn2)nc2nncn12` gave an MIC of 2 µM (H37RV).
The MIC of `O=c1[nH]c2nc(-c3ccncc3)sc2c(=O)n1O` is reported as greater than 100 µM.
With `COc1ccc(-c2oc3ccc(O)c(CN4CCCCC4)c3c2C(=O)NCc2cn(C[C@H]3O[C@H](O[C@H]4O[C@H](CO)[C@@H](O)[C@H](O)[C@H]4O)[C@H](O)[C@@H](O)[C@@H]3O)nn2)cc1` the MIC was 0.7 µM (CDC1551).
With `FC(F)(F)Oc1ccc(CCNc2cc(-c3cccs3)nc3nncn23)cc1` the MIC was 0.33 µM (H37RV).
The MIC of `[H]/N=C(/N)N[C@H]1[C@H](O)[C@@H](O)[C@H](O[C@@H]2O[C@@H](C)[C@](O)(C=O)[C@H]2O[C@@H]2O[C@@H](CO)[C@H](O)[C@@H](O)[C@@H]2NC)[C@@H](N/C(N)=N\[H])[C@@H]1O` is reported as 64 µg/mL (resazurin; 21 days).
`CCCc1ccc(CNc2cc(-c3ccccn3)nc3nncn23)cc1` has an MIC of greater than 100 µM (H37RV; 5 days).
With `CCOC(=O)c1c(-c2ccc(OC)cc2)oc2ccc(OCc3cn(C[C@H]4O[C@H](O[C@H]5O[C@H](CO)[C@@H](O)[C@H](O)[C@H]5O)[C@H](O)[C@@H](O)[C@@H]4O)nn3)c(CN3CCCCC3)c12` the MIC was 77.3 µM (CDC1551).
`CCc1cc(=O)c2c(OCC(O)CNC(C)C)c3ccoc3c(OC)c2o1` (stereo not shown) gave an MIC of 64 µg/mL (resazurin; H37RV; 21 days).
For `FC(F)(F)c1ccc(CCNc2cc(-c3ccccn3)nc3nnc(C4CC4)n23)cc1`, the MIC was 17 to 50 µM (H37RV; 5 days).
With `CCc1cc(=O)c2c(O)c3ccoc3c(OC)c2o1` the MIC was 128 µg/mL (resazurin; 21 days).
For `[H]/N=C(/N)N[C@H]1[C@H](O)[C@@H](O)[C@H](O[C@@H]2O[C@@H](C)[C@](O)(C=O)[C@H]2O[C@@H]2O[C@@H](CO)[C@H](O)[C@@H](O)[C@@H]2NC)[C@@H](N/C(N)=N\[H])[C@@H]1O`, the MIC was 1 µg/mL (resazurin; H37RV; 5 days).
For `C#CCNC(=O)c1c(-c2ccc(OC)cc2)oc2ccc(O)c(CN3CCCCC3)c12`, the MIC was 0.8 µM (CDC1551).
For `CO[C@H]1/C=C/O[C@@]2(C)Oc3c(C)c(O)c4c(O)c(c(/C=N/N5CCN(C)CC5)c(O)c4c3C2=O)NC(=O)/C(C)=C\C=C\[C@H](C)[C@H](O)[C@@H](C)[C@@H](O)[C@@H](C)[C@H](OC(C)=O)[C@@H]1C`, the MIC was 0.152 µM (resazurin; H37RV).
`CC(=O)NC[C@H]1CN(c2ccc(N3CCOCC3)c(F)c2)C(=O)O1` gave an MIC of 0.003 µg/mL (resazurin; H37RV; 21 days).
The MIC of `NNC(=O)c1ccncc1` is reported as 0.34 µM (H37RA).
With `COc1nc2ccc(Br)cc2cc1[C@@H](c1ccccc1)[C@@](O)(CCN(C)C)c1cccc2ccccc12` the MIC was 0.31 µM (H37RV).
For `CC(C)c1nc2[nH]c(=O)n(O)c(=O)c2s1`, the MIC was 65.4 µM.
